Test results reported in ChEMBL document CHEMBL4364253, “Application of Dually Activated Michael Acceptor to the Rational Design of Reversible Covalent Inhibitor for Enterovirus 71 3C Protease” (J Med Chem, 2019).
Active and inactive are the calls of the source.

Tests used:
Enterovirus A71 [1] = assay: Antiviral activity against pseudotyped Enterovirus A71 infected in human muscular rhabdomyosarcoma cells treated prior to viral infection and measured after 24 hrs by luminescence method; type: functional, organism-based; conditions: Enterovirus A
RD = assay: Cytotoxicity against human RD cells at 100 uM after 24 hrs by WST-1 assay relative to control; type: cell-based
[2] = Reversible inhibition of Enterovirus 71 3C protease assessed as overall inhibition constant using NMA-IEALFQGPPK(DNP)FR as substrate pre-incubated for 30 mins followed by substrate addition and measured over 30 mins by fluorescence method; set-up: species or system Enterovirus A71
[3] = target: T1, Cathepsin K (Homo sapiens) (UniProt P43235); assay: Inhibition of human Cathepsin K at 50 uM using Ac-LR-AFC as substrate preincubated for 10 to 15 mins followed by substrate addition and measured for 30 to 60 mins by fluorescence method relative to control
T1 sequence (whole entry): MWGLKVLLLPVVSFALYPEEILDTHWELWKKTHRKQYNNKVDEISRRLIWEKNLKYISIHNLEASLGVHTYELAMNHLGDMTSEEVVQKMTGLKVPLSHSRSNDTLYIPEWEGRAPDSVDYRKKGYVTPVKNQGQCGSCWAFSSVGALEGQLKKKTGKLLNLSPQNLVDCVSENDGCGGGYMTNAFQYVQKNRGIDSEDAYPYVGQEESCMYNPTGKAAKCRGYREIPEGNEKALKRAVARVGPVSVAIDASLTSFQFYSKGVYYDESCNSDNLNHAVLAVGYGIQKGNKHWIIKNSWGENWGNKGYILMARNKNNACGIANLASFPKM

[4] = target: T2, Calpain-1 catalytic subunit (Homo sapiens) (UniProt P07384); assay: Inhibition of human Calpain1 at 50 uM using Ac-LLY-AFC as substrate preincubated for 5 mins followed by substrate addition and measured after 10 mins by fluorescence method relative to control
T2 sequence (whole entry): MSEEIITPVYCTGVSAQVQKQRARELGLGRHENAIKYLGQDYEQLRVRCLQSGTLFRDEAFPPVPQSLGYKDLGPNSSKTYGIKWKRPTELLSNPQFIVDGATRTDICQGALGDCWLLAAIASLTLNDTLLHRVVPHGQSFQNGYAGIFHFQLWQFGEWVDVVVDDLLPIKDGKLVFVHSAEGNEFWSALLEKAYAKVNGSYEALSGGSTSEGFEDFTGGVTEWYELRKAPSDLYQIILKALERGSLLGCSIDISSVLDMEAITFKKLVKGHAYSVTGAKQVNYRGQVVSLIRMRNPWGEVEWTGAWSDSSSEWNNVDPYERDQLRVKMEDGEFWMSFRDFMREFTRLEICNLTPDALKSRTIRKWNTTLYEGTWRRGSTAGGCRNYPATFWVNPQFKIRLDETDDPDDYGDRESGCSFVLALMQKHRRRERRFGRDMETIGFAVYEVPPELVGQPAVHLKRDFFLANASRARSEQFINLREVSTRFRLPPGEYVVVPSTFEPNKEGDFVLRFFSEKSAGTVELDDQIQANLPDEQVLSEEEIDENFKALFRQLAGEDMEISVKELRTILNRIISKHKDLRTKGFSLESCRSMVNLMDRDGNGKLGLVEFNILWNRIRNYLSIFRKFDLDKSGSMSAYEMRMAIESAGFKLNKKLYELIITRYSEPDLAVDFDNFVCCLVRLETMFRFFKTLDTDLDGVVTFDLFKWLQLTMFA

[5] = target: Chymotrypsinogen A (Bos taurus) (UniProt P00766); assay: Inhibition of bovine pancreas alpha-chymotrypsin at 50 uM after 30 mins using N-Succinyl-L-phenylalanine- p-nitroanilide measured for 30 mins
Enterovirus A71 [6] = assay: Binding affinity to Enterovirus 71 3C protease assessed as enzyme-compound covalent adduct formation via Cys147 residue by measuring ratio of peak intensity of covalently modified to unmodified protein at 10 to 20 equivalent after 1 hr by HPLC-ESI/MS analysis
In short: (§1)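 Recombinant EV71 3C protease (40 µM) incubated with inhibitor at 30 °C in 50 mM Tris, 150 mM NaCl, 1 mM EDTA-2Na, pH 7.0. Free inhibitor and salts removed by three ultrafiltration washes with water (10 kDa cutoff). Analysis by HPLC-ESI-Orbitrap MS with 0.1% formic acid water/acetonitrile mobile phases. Spectra deconvoluted; modification given as adduct-to-unmodified protein peak intensity ratio (I_add/I_pro).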

Enterovirus A71 [7] = assay: Inhibition of Enterovirus 71 3C protease in presence of glutathione
Enterovirus A71 [8] = assay: Inhibition of Enterovirus 71 3C protease in presence of ethanolamine
Enterovirus A71 [9] = assay: Inhibition of Enterovirus 71 3C protease in presence of lysine
Enterovirus A71 [10] = assay: Antiviral activity against pseudotyped FY Enterovirus A71 harboring luciferase reporter gene infected in HEK-293T cells in presence of glutathione by Bright-Glo Luciferase Assay; type: functional, organism-based
Enterovirus A71 [11] = assay: Antiviral activity against pseudotyped FY Enterovirus A71 harboring luciferase reporter gene infected in HEK-293T cells in presence of ethanolamine by Bright-Glo Luciferase Assay; type: functional, organism-based
Enterovirus A71 [12] = assay: Antiviral activity against pseudotyped FY Enterovirus A71 harboring luciferase reporter gene infected in HEK-293T cells in presence of lysine by Bright-Glo Luciferase Assay; type: functional, organism-based
Enterovirus A71 [13] = assay: Irreversible covalent inhibition of Enterovirus 71 3C protease up to 80 uM using NMA-IEALFQGPPK(DNP)FR as substrate by fluorescence method; conditions: TDE = time-dependent effect
Enterovirus A71 [14] = assay: Irreversible covalent inhibition of Enterovirus 71 3C protease assessed as Kinact/Ki ratio using NMA-IEALFQGPPK(DNP)FR as substrate and measured for 1 to 1.5 hrs by fluorescence method
Enterovirus A71 [15] = assay: Irreversible covalent inhibition of Enterovirus 71 3C protease assessed as steady-state velocity approaching zero up to 64 uM using NMA-IEALFQGPPK(DNP)FR as substrate by fluorescence method
Enterovirus A71 [16] = assay: Binding affinity to Enterovirus 71 3C protease assessed as enzyme-compound covalent adduct formation via Cys147 residue by measuring ratio of peak intensity of covalently modified to unmodified protein at 10 equivalent after 30 mins by HPLC-ESI/MS analysis; in short: as §1
Enterovirus A71 [17] = assay: Reversible inhibition of Enterovirus 71 3C protease assessed as recovery of enzyme activity at 10 to 20 equivalent using peptide substrate pre-incubated for 1 hr followed by dilution prior to substrate addition using ultra-filtered sample relative to control
Enterovirus A71 [18] = assay: Reversible inhibition of Enterovirus 71 3C protease assessed as recovery of enzyme activity at 10 to 20 equivalent using peptide substrate pre-incubated for 1 hr followed by dialysis and subsequent substrate addition measured up to 72 hrs relative to control; set-up: scale not given: the % may be the effect or the level left

SMILES	EC50 (Enterovirus A71 [1]) [nM]	Activity (RD) [%]	Ki [2] [nM]	also measured
Cc1cc(C(=O)N[C@@H](Cc2ccc(F)cc2)C(=O)N[C@H](/C=C(/C#N)c2ccccn2)C[C@@H]2CCCNC2=O)no1	2700	90	693	–
Cc1cc(C(=O)N[C@@H](Cc2ccc(F)cc2)C(=O)N[C@H](C=O)C[C@@H]2CCCNC2=O)no1	–	–	–	inhibition [3]: Active; inhibition [4]: < 50%
Cc1cc(C(=O)N[C@@H](Cc2ccc(F)cc2)C(=O)N[C@H](/C=C(\C#N)c2ccsc2)C[C@@H]2CCCNC2=O)no1	3100	–	516	inhibition [5]: inactive; inhibition [3]: < 50%; inhibition [4]: < 50%
Cc1cc(C(=O)N[C@@H](Cc2ccc(F)cc2)C(=O)N[C@H](/C=C(\C#N)c2ccccn2)C[C@@H]2CCCNC2=O)no1	460	100	119	inhibition [5]: inactive; inhibition [3]: 65%; inhibition [4]: < 50%
Cc1cc(C(=O)N[C@@H](Cc2ccc(F)cc2)C(=O)N[C@H](/C=C(\C#N)C(=O)N(C)C)C[C@@H]2CCCNC2=O)no1	110	–	94	Ratio (Enterovirus A71 [6]): 1; inhibition (Enterovirus A71 [7]): inactive; inhibition (Enterovirus A71 [8]): Active; inhibition (Enterovirus A71 [9]): Active; Activity (Enterovirus A71 [10]): Active; Activity (Enterovirus A71 [11]): Active; Activity (Enterovirus A71 [12]): Active
CCOC(=O)C(Cl)=C[C@H](C[C@@H]1CCCNC1=O)NC(=O)[C@H](Cc1ccc(F)cc1)NC(=O)c1cc(C)on1	380	100	164	–
Cc1cc(C(=O)N[C@@H](Cc2ccc(F)cc2)C(=O)N[C@H](/C=C(/C#N)c2ccsc2)C[C@@H]2CCCNC2=O)no1	19500	–	–	–
COC(=O)C(Br)=C[C@H](C[C@@H]1CCCNC1=O)NC(=O)[C@H](Cc1ccc(F)cc1)NC(=O)c1cc(C)on1	290	100	115	–
COC(=O)/C=C/[C@H](C[C@@H]1CCCNC1=O)NC(=O)[C@H](Cc1ccc(F)cc1)NC(=O)c1cc(C)on1	18300	–	–	inhibition [5]: inactive; Ratio (Enterovirus A71 [16]): > 100; inhibition (Enterovirus A71 [13]): Tde; Ratio (Enterovirus A71 [14]): 34 M⁻¹ s⁻¹; Activity (Enterovirus A71 [17]): inactive; inhibition [3]: < 50%; inhibition [4]: < 50%; inhibition (Enterovirus A71 [15]): Active
CCOC(=O)C(Br)=C[C@H](C[C@@H]1CCCNC1=O)NC(=O)[C@H](Cc1ccc(F)cc1)NC(=O)c1cc(C)on1	350	100	117	–
CNC(=O)/C=C/[C@H](C[C@@H]1CCCNC1=O)NC(=O)[C@H](Cc1ccc(F)cc1)NC(=O)c1cc(C)on1	21000	–	–	Ratio (Enterovirus A71 [16]): > 100; inhibition (Enterovirus A71 [13]): Tde; Ratio (Enterovirus A71 [14]): 46 M⁻¹ s⁻¹; inhibition (Enterovirus A71 [15]): Active
Cc1cc(C(=O)N[C@@H](Cc2ccc(F)cc2)C(=O)N[C@@H](C[C@@H]2CCCNC2=O)C(O)C#N)no1 (stereo partly specified)	–	–	–	inhibition [3]: Active; inhibition [4]: Active
CNC(=O)/C(C#N)=C/[C@H](C[C@@H]1CCCNC1=O)NC(=O)[C@H](Cc1ccc(F)cc1)NC(=O)c1cc(C)on1	400	–	304	inhibition [5]: inactive; Ratio (Enterovirus A71 [6]): 0.1; Activity (Enterovirus A71 [17]): Active; Activity (Enterovirus A71 [18]): 50%; inhibition [3]: < 50%; inhibition [4]: < 50%
Cc1cc(C(=O)N[C@@H](Cc2ccc(F)cc2)C(=O)N[C@H](/C=C(\C#N)c2ccc3ccccc3c2)C[C@@H]2CCCNC2=O)no1	13000	–	–	–

Now from value to compound, other results behind:

EC50 (Enterovirus A71 [1]) [nM]	SMILES	Activity (RD) [%]	Ki [2] [nM]	also measured
> 100000	COC(=O)C(C#N)C[C@H](C[C@@H]1CCCNC1=O)NC(=O)[C@H](Cc1ccc(F)cc1)NC(=O)c1cc(C)on1 (mixture of isomers)	–	–	–
> 100000	Cc1cc(C(=O)N[C@@H](Cc2ccc(F)cc2)C(=O)N[C@H](CC(C#N)c2ccccn2)C[C@@H]2CCCNC2=O)no1 (mixture of isomers)	50	–	–
72	CCOC(=O)/C(C#N)=C/[C@H](C[C@@H]1CCCNC1=O)NC(=O)[C@H](Cc1ccc(F)cc1)NC(=O)c1cc(C)on1	–	13.1	–
89	CCCN(C(=O)OC(C)(C)C)C(=O)/C(C#N)=C/[C@H](C[C@@H]1CCCNC1=O)NC(=O)[C@H](Cc1ccc(F)cc1)NC(=O)c1cc(C)on1	–	18	–
> 100000	Cc1cc(C(=O)N[C@@H](Cc2ccc(F)cc2)C(=O)N[C@H](C=C(Cl)C#N)C[C@@H]2CCCNC2=O)no1	100	–	–
77	CCCOC(=O)/C(C#N)=C/[C@H](C[C@@H]1CCCNC1=O)NC(=O)[C@H](Cc1ccc(F)cc1)NC(=O)c1cc(C)on1	–	10.3	–
> 100000	Cc1cc(C(=O)N[C@@H](Cc2ccc(F)cc2)C(=O)N[C@H](C=C(Br)C#N)C[C@@H]2CCCNC2=O)no1	100	–	–
990	CCCNC(=O)/C(C#N)=C/[C@H](C[C@@H]1CCCNC1=O)NC(=O)[C@H](Cc1ccc(F)cc1)NC(=O)c1cc(C)on1	–	752	–
670	COC(=O)C(Cl)=C[C@H](C[C@@H]1CCCNC1=O)NC(=O)[C@H](Cc1ccc(F)cc1)NC(=O)c1cc(C)on1	100	152	inhibition [5]: inactive; inhibition [3]: < 50%; inhibition [4]: < 50%
58	Cc1cc(C(=O)N[C@@H](Cc2ccc(F)cc2)C(=O)N[C@H](/C=C(\C#N)C(=O)OC(C)C)C[C@@H]2CCCNC2=O)no1	–	16.1	–
510	CCNC(=O)/C(C#N)=C/[C@H](C[C@@H]1CCCNC1=O)NC(=O)[C@H](Cc1ccc(F)cc1)NC(=O)c1cc(C)on1	–	332	–
17000	CCOC(=O)/C=C/[C@H](C[C@@H]1CCCNC1=O)NC(=O)[C@H](Cc1ccc(F)cc1)NC(=O)c1cc(C)on1	–	–	inhibition (Enterovirus A71 [13]): Tde; Ratio (Enterovirus A71 [14]): 72 M⁻¹ s⁻¹; inhibition (Enterovirus A71 [15]): Active
> 100000	CC(C#N)=C[C@H](C[C@@H]1CCCNC1=O)NC(=O)[C@H](Cc1ccc(F)cc1)NC(=O)c1cc(C)on1	–	–	–
> 100000	Cc1cc(C(=O)N[C@@H](Cc2ccc(F)cc2)C(=O)N[C@H](/C=C(\C#N)c2ccccc2)C[C@@H]2CCCNC2=O)no1	–	–	–
